# GSIS activator = GLuc luminescence reporter in INS-1E cells, primary screen for activators of glucose-dependent secretion of insulin | AID 743287, 2014 | hit rate 0.61% among 370,000 | activation, % at 16.6 µM | INS-1E GLuc reporter insulin secretion, 2-3 h;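 active = lowest replicate activation of at least 40%, so every replicate reaches that level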;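 note: 0% = median of neutral control wells and 100% = median of IBMX positive control wells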
# CFTR F508del cor = F508del CFTR correction, initial screen, CFBE line, single point; CFBE cells, YFP halide quenching; stimulated with forskolin plus potentiator P3; % fluorescence drop versus neutral controls; activity (quench increase), % at 7.58 µM; hit rate 0.36% among 350,000; AID 720511, 2013;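 active = mean added fluorescence quench of at least 8% versus neutral control, with both replicates also reaching 8%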;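 note: cells transiently co-express mutant CFTR-F508del with the halide-sensitive YFP; corrector assay measuring rescue of mutant channel to the surface after 24 h compound exposure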
# miR122 inh = miR-122 Renilla sensor signal increase in Huh7, primary screen, miR-122 inhibitor project, cell-based, single point, plate reader | Huh7 miR-122 Renilla luciferase sensor, 48 h; neutral wells = 0, positive control = 100 | activation (reporter increase), % at 12.5 µM | AID 602342, 2012 | hit rate 0.3% among 340,000;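 active = mean replicate activation score at least 90 and every replicate individually at or above 90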;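 note: higher luciferase means less miR-122 activity so hits act as miR-122 inhibitors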
# E-sel inducer = E-selectin induction in HUVECs, primary screen, imaging, HUVEC, immunofluorescence imaging, single point; normalized: neutral wells 0, TNF-alpha wells 100; activation, % at 7.58 µM; hit rate 0.37% among 260,000; AID 686992, 2013;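 active = mean E-selectin-positive cell signal at least 10% of the positive control, reached in at least 60% of replicates, without over 20% cell loss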
#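 Test system: HUVEC; input: 3,000 HUVEC/well; measured by: immunofluorescence imaging; read-out: % PE-positive cells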
# DENV2 CPE = inhibitors of DENV2 cytopathic effect, primary screen, cell-based, plate reader, single concentration; CPE inhibition, % at 9.99 µM; hit rate 1.7% among 350,000; DENV2-infected cells, cytopathic effect rescue; in the data active = CPE inhibition above about 20%, passing the limit was not always enough; tested in BHK-21 cells;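 note: 0% = median of neutral control wells and 100% = median of positive control wells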
# ERAP1 HTS inh = human ERAP1 aminopeptidase inhibitors, primary screen, biochemical, single point, plate reader. Endoplasmic reticulum aminopeptidase 1 (Homo sapiens), Q9NZ08. recombinant ERAP1, Leu-AMC fluorescence, 60 min. inhibition, % at 10.7 µM. hit rate 0.15% among 340,000. AID 652197, 2013;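 active = mean replicate inhibition of at least 30%, or all replicates individually reaching that 30% level; inactive = mean below 30% and not every replicate reaching it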;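 note: 0% = neutral control wells and 100% = L-leucinethiol positive control wells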
# An asterisk follows results filed as active; . = no result shown; [ ] = another dose, or the depositor's remark. A selection: hits, their analogues and other compounds. The true share with any hit is near 2.6%.
SMILES,GSIS activator,CFTR F508del cor,miR122 inh,E-sel inducer,DENV2 CPE,ERAP1 HTS inh
CCOC(=O)NC(=O)COC(=O)CNC(=O)c1ccc(OCC)c(OCC)c1,45.6*,2.4,.,-0.1,2.6,-4.2
COC(=O)C[C@H]1CC[C@H]2[C@H](COc3ccc(NS(C)(=O)=O)cc3C(=O)N2C)O1,15.8,-0.5,33.3[16.7 µM],0.1,0.8,.
Cc1noc(C)c1CSc1nc2[nH]ncc2c(=O)n1-c1ccccc1,.,.,23.7,.,.,.
COc1ccc(C#Cc2ccc3c(c2)O[C@@H](CN(C)C(=O)Nc2cccc(OC)c2)[C@H](C)CN([C@@H](C)CO)S3(=O)=O)cc1,-18.3,3.3,19.6,35.2*,-1.7,0.5
C=CCOc1c(Cl)cc(Cl)cc1S(=O)(=O)NCCO,0.4,1.7,33.6,-0.8,76.7*,0.4
Cc1cccn2c(=O)c3cc(C(=O)NCc4cccnc4)c(=N)n(CC4CCCO4)c3nc12 (stereo unspecified),-0.9,5.1,1.8,.,15.0,86.3*
Cc1c(/C=N/NC(=O)CNc2ccccc2)c2ccccn2c1C(=O)c1ccc(Cl)cc1,-29.9,.,3.7,0.2,.,.
C=CCC[C@H](Cc1ccc(F)cc1)C(=O)OC[C@H](Cc1c[nH]c2ccccc12)NC(=O)[C@@H](CC=C)CC(=O)N(CCO)Cc1ccccc1,.,7.9,-7.6,-0.5,.,-1.6
O=C(/C=C/c1ccc(Cl)cc1)NC(=S)Nc1ccc(NC(=O)c2ccco2)cc1,49.7*,.,.,.,.,.
CN=c1oc2ccc(Cl)cc2cc1C(N)=O,.,.,9.0,.,.,.
N[C@@H](Cc1ccc(O)c(O)c1)C(=O)O,.,1.8,2.4,0.1,-2.3,1.6
COc1ccc(OC)c(S(=O)(=O)Nc2cc3c4c(c2)CCC(=O)N4CCC3)c1,33.7,0.5,138.4*,-0.1,9.6,-6.2
COc1ccccc1C(=O)N/N=C(\C)CC(=O)Nc1ccc2c(c1)OCCO2,40.8*,2.2,0.8,.,-0.7,-2.0
C/C=C/c1ccc([C@H]2[C@@H](CO)N3C(=O)CN(S(=O)(=O)c4cccc(F)c4)C[C@H]23)cc1,-5.9,-1.8,.,0.3,4.1,.
CC(=O)Nc1cccc(-c2cc(NC=O)c3ncc(-c4ccc(C(C)=O)cc4)n3c2)c1,7.9,4.2,.,-0.3,34.0*,2.6
C/C=C/c1ccc([C@H]2[C@@H](CO)N3C(=O)CN(C(=O)c4cccc(F)c4)C[C@@H]23)cc1,10.6,0.3,.,0.0,33.3*,1.5
COC(=O)N/N=C\c1c(C)nn(-c2ccccc2)c1Cl,3.9,.,-2.7,.,.,.
Cc1ccccc1S(=O)(=O)NCC[C@@H]1CC[C@@H](NC(=O)C2CCCC2)[C@@H](CO)O1,14.5,-1.8,17.8[16.7 µM],0.0,7.8,3.0
C[C@@H]1CN([C@H](C)CO)C(=O)c2cc(C#Cc3ccc(F)cc3)cnc2O[C@@H]1CN(C)C,-1.9,-1.9,4.4[16.7 µM],.,81.1*,-1.6
COc1ccc2c3c([nH]c2c1)[C@@H](CO)N(C(=O)CN1CCOCC1)CC31CN(Cc2ccccc2)C1,14.8,1.3,.,1.3,39.7*,-1.0
Cc1ccc(C2=C(O)C(=O)C(c3ccc(C)cc3)=C(O)C2=O)cc1,-2.6,-1.3,.,-0.3,55.7*,0.7
O=C(NCC[C@H]1CC[C@@H](NS(=O)(=O)c2ccc(F)cc2)[C@H](CO)O1)Nc1ccc(Cl)cc1,-18.4,-1.4,-10.6[16.7 µM],0.1,-5.0,1.7
CNC[C@@H]1Oc2ccc(NS(=O)(=O)c3ccc(Cl)cc3)cc2CC(=O)N([C@H](C)CO)C[C@@H]1C,9.7,-0.4,3.7[16.7 µM],0.5,-4.0,-1.0

# High-throughput results deposited in PubChem BioAssay by Broad Institute.
